The source made the active and inactive calls. The rule behind the calls is not given here.
Experiments:
Gamma-secretase [1] = assay: Modulation of gamma-secretase activity in human H4 cells expressing APP695 assessed as increase in amyloid beta42 production after 20 to 24 hrs by liquid phase electrochemiluminescence assay; format: cell-based
How it was run: (§1)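 Aβ-lowering assay in H4 APPΔ9 cells. Secreted Aβ isoforms (Aβ38, Aβ40, Aβ42) were quantified by liquid phase electrochemiluminescence (LPECL). Dose-response testing was capped at 100 μM to avoid micelle formation by the amphiphilic acids. EC50 values were derived from the curves, and the response at 100 μM was reported where EC50 could not be determined.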

[2] = target: T1, Gamma-secretase (Homo sapiens) (UniProt Q96BI3+Q9NZ42+Q8WW43+P49768+Q92542+P49810); assay: Modulation of gamma-secretase activity in human H4 cells expressing APP695 assessed as increase in amyloid beta40 production at 100 uM after 20 to 24 hrs by liquid phase electrochemiluminescence assay; format: cell-based; how it was run: as §1
[3] = target: T1, Gamma-secretase (Homo sapiens); assay: Modulation of gamma-secretase activity in human H4 cells expressing APP695 assessed as increase in amyloid beta38 production at 100 uM after 20 to 24 hrs by liquid phase electrochemiluminescence assay; format: cell-based; how it was run: as §1
H4 [4] = assay: Cytotoxicity against human H4 cells assessed as cell viability by MTS assay; format: cell-based
How it was run: (§2)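 Viability of H4 APPΔ9 cells was read by a colorimetric cell proliferation assay based on bioreduction of MTS (Owen's reagent) to formazan.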

H4 [5] = assay: Cytotoxicity against human H4 cells assessed as cell viability at 80 uM by MTS assay; format: cell-based; settings: h4, 80 µM; how it was run: as §2
Gamma-secretase [6] = assay: Modulation of gamma-secretase activity in human H4 cells expressing APP695 assessed as increase in amyloid beta38 production after 20 to 24 hrs by liquid phase electrochemiluminescence assay; format: cell-based; how it was run: as §1
Gamma-secretase [7] = assay: Modulation of gamma-secretase activity in human H4 cells expressing APP695 assessed as increase in amyloid beta40 production after 20 to 24 hrs by liquid phase electrochemiluminescence assay; format: cell-based; how it was run: as §1
H4 [8] = assay: Cytotoxicity against human H4 cells assessed as cell viability at 160 uM by MTS assay; format: cell-based; settings: h4, 160 µM; how it was run: as §2
H4 [9] = assay: Cytotoxicity against human H4 cells assessed as cell viability at 20 uM by MTS assay; format: cell-based; settings: h4, 20 µM; how it was run: as §2
Mus musculus = assay: Antialzheimer activity in APP Swedish mutant transgenic C57/BLg mouse assessed as change in amyloid beta42 level in brain at 10 mg/kg, po after 5 hrs; format: functional, organism-based; set-up: dose 10 mg/kg
[10] = Ratio of AUC in brain to AUC in plasma in APP Swedish mutant transgenic C57/BLg mouse at 10 mg/kg, po after 5 hrs; settings: in vivo
[11] = Ratio of AUC in plasma to AUC in cerebrospinal fluid in rat; format: ADME, CSF/Plasma; settings: in vivo

Row | Structure (SMILES) | IC50 (Gamma-secretase [1]) [µM] | Activity [2] | Activity [3] | Activity (H4 [4]) | other results
1 | CCCCCCCCn1c2ccccc2c2ccc(OCC(=O)OCC(C)C)cc21 | > 80 | inactive | inactive | Non-toxic | 
2 | CCCCCCCCn1c2ccc(Cl)cc2c2ccc(C(C)CO)cc21 (configuration not stated) |  | inactive | inactive |  | Activity (H4 [5]): Toxic; EC50 (Gamma-secretase [1]): 21 µM
3 | CCCCCCCCn1c2ccccc2c2ccc(OCCC(=O)O)cc21 | > 80 |  |  | Non-toxic | EC50 (Gamma-secretase [6]): > 80 µM; IC50 (Gamma-secretase [7]): > 80 µM
4 | CCCCCCCCn1c2ccc(Cl)cc2c2ccc(C(C)C(=O)O)cc21 (configuration not stated) | 6.9 |  |  |  | IC50 (Gamma-secretase [6]): 100 µM; IC50 (Gamma-secretase [7]): > 40 µM
5 | CCCCCCCCn1c2ccccc2c2ccc(OCCS(=O)(=O)O)cc21 | > 80 | inactive | inactive |  | 
6 | CCCCCCCCn1c2ccccc2c2ccc(OCC(=O)OC(C)(C)C)cc21 |  | inactive | inactive | Non-toxic | EC50 (Gamma-secretase [1]): 19 µM
7 | CCCCCCCCn1c2ccccc2c2ccc(OCC(=O)O)cc21 | 19 |  |  |  | EC50 (Gamma-secretase [6]): 24 µM
8 | CCCCCCCCn1c2ccccc2c2ccc(OCC(N)=O)cc21 | 104 | inactive | inactive |  | Activity (H4 [8]): Toxic
9 | CCCCCCCCn1c2ccccc2c2ccc(OCCO)cc21 | > 40 | inactive | inactive | Non-toxic | 
10 | CCCCCCCCn1c2ccc(Cl)cc2c2ccc(C(C)C(=O)OCc3ccccc3)cc21 (configuration not stated) | > 80 | inactive | inactive | Non-toxic | 
11 | CCCCCCCCn1c2ccccc2c2ccc(OCCN(C)C)cc21 |  | inactive | inactive |  | EC50 (Gamma-secretase [1]): > 10 µM; Activity (H4 [9]): Toxic
12 | CCCCCCCCn1c2ccccc2c2cc(CO)c(OCCO)cc21 | 80 | inactive | inactive |  | 
13 | CCCCCCCCn1c2ccccc2c2ccc(OC3=C(O)C(Cc4ccccc4)N(Cc4ccc5c(c4)OCO5)C3=O)cc21 (configuration not stated) | 24 |  |  |  | Activity (H4 [5]): Toxic; IC50 (Gamma-secretase [6]): 31 µM; IC50 (Gamma-secretase [7]): 32 µM
14 | CCCCCCCCn1c2ccccc2c2ccc(OCC(=O)OC)cc21 | 27 | inactive | inactive | Non-toxic | 
15 | CCCCCCCCn1c2ccccc2c2ccc(OCCP(=O)(OCC)OCC)cc21 |  | inactive | inactive |  | Activity (H4 [5]): Toxic; EC50 (Gamma-secretase [1]): 13 µM
16 | CCCCCCCCn1c2ccc(Cl)cc2c2ccc(C(C)C(=O)OCC)cc21 (configuration not stated) |  | inactive | inactive |  | EC50 (Gamma-secretase [1]): 21 µM
17 | CCCCCCCCn1c2ccccc2c2ccc(OCC(O)C(F)(F)F)cc21 (configuration not stated) |  | inactive | inactive |  | EC50 (Gamma-secretase [1]): 12 µM
18 | CCCCCCCCn1c2ccccc2c2ccc(OCCNC=O)cc21 | > 80 | inactive | inactive | Non-toxic | 
19 | CCCCCCCCn1c2ccccc2c2ccc(O)cc21 | > 80 | inactive | inactive |  | 

Row | Structure (SMILES) | IC50 (Gamma-secretase [1]) [µM] | Activity [2] | Activity [3] | Activity (H4 [4]) | other results
20 | CCCCCCCCn1c2ccccc2c2ccc(Oc3ccccc3C(=O)O)cc21 | 38 |  |  | Non-toxic | EC50 (Gamma-secretase [6]): 23 µM; IC50 (Gamma-secretase [7]): > 80 µM
21 | CCCCCCCCn1c2ccccc2c2ccc(OCC(=O)OC(C)C)cc21 |  | inactive | inactive |  | EC50 (Gamma-secretase [1]): 49 µM
22 | CCCCCCCCn1c2ccccc2c2ccc(OCC#N)cc21 | 252 |  |  |  | IC50 (Gamma-secretase [6]): 74 µM; IC50 (Gamma-secretase [7]): 105 µM
23 | CCCCCCCCn1c2ccc(Cl)cc2c2ccc(C(C)C(=O)NS(C)(=O)=O)cc21 (configuration not stated) |  | inactive | inactive |  | EC50 (Gamma-secretase [1]): 32 µM
24 | CCCCCCCCn1c2ccccc2c2ccc(OC(C)(C)C(=O)O)cc21 | > 40 |  |  |  | Activity (H4 [5]): Toxic; EC50 (Gamma-secretase [6]): > 40 µM; IC50 (Gamma-secretase [7]): > 40 µM
25 | CCCCCCCCn1c2ccccc2c2cc(CCC(=O)O)c(OCC(=O)O)cc21 | > 80 | inactive | inactive |  | 
26 | CCCCCCCCn1c2ccccc2c2ccc(OCCN)cc21 |  |  |  | Non-toxic | EC50 (Gamma-secretase [1]): > 80 µM; IC50 (Gamma-secretase [6]): > 80 µM; IC50 (Gamma-secretase [7]): > 80 µM
27 | CCCCCCCCn1c2ccccc2c2cc(C=O)c(OCC(=O)O)cc21 | 32 | inactive | inactive |  | Activity (H4 [5]): Toxic
28 | CCCCCCCCn1c2ccccc2c2ccc(OCC(=O)OCC)cc21 | 31 | inactive | inactive |  | 
29 | CCCCCCCCCCn1c2ccc(Cl)cc2c2ccc(C(C)C(=O)O)cc21 (configuration not stated) |  |  |  |  | Activity (Mus musculus): inactive; Ratio AUC [10]: < 0.1
30 | CCCCCCCCn1c2ccccc2c2ccc(OC3=C(O)COC3=O)cc21 | 37 |  |  | Non-toxic | EC50 (Gamma-secretase [6]): 21 µM; IC50 (Gamma-secretase [7]): > 80 µM
31 | CCCCCCCCn1c2ccccc2c2ccc(OC3=C(O)CNC3=O)cc21 | 28 |  |  | Non-toxic | EC50 (Gamma-secretase [6]): 8 µM; IC50 (Gamma-secretase [7]): 72 µM
32 | CC(C(=O)O)c1ccc(-c2ccccc2)c(F)c1 (configuration not stated) [FLURBIPROFEN] |  |  |  |  | Ratio AUC [11]: 5.31
33 | CCCCCCCCn1c2ccc(Cl)cc2c2ccc(C(C)C(=O)OC)cc21 (configuration not stated) |  | inactive | inactive |  | EC50 (Gamma-secretase [1]): 15 µM
34 | CCCCCCCCn1c2ccccc2c2ccc(OCCN(C(=O)C(F)(F)F)C(=O)C(F)(F)F)cc21 | > 80 | inactive | inactive | Non-toxic | 
35 | CCCCCCCCn1c2ccc(Cl)cc2c2ccc(CC)cc21 |  | inactive | inactive |  | EC50 (Gamma-secretase [1]): 50 µM
36 | CCCCCCCCn1c2ccccc2c2ccc(OCc3nn[nH]n3)cc21 | 113 |  |  |  | IC50 (Gamma-secretase [6]): 165 µM; IC50 (Gamma-secretase [7]): 102 µM
37 | CCCCCCCCn1c2ccccc2c2cc(C=O)c(OCC(=O)OC)cc21 | 89 | inactive | inactive | Non-toxic | 

From ChEMBL document CHEMBL1811865, “NSAID-derived γ-secretase modulation requires an acidic moiety on the carbazole scaffold” (Bioorg Med Chem, 2011)
